Data from the RNAGym collection of RNA variant scans (doi:10.1126/science.aae0568).
Variants at the floor of the assay were thinned out.

B1: tRNA (parent)
chain: GUUCCGUUGGCGUAAUGGUAACGCGUCUCCCUCCUAAGGAGAAGACUGCGGGUUCGAGUCCCGUACGGAACG

Variants of: B1
Experiment: yeast fitness relative to wild type (ratio to wild type); higher = fitter; tRNA-Arg(CCU), competitive growth, 37 C, YPD
Method in brief: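 Changes in genotype frequencies gave Darwinian fitness relative to wild type. Frequencies were read by 100-nucleotide paired-end sequencing of gene amplicons before and after pooled Saccharomyces cerevisiae strains, carrying tRNA-Arg(CCU) gene variants at the native locus, were competed in YPD at 37°C for 24 hours in six replicates. A genotype was kept only with ≥ 100 starting reads, and estimates < 0.5 were set to 0.5.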

Compared with A14C A20U C66A, U13C U26C A65C is higher in yeast fitness: no more than 0.5 for the first, 0.661 for the second.

U13G C27A U28A C33U and A14C C27G C60A A65U cannot be ordered by yeast fitness: no more than 0.5 for the first, no more than 0.5 for the second.

A14C C22G G25A C31U G58A and A14C C30U G50C C66U cannot be ordered by yeast fitness: no more than 0.5 for the first, no more than 0.5 for the second.

Compared with A14C C27A G39A C55U A70G, U13C U47C A65G is higher in yeast fitness: no more than 0.5 for the first, 0.766 for the second.

Compared with A14C C29A G50A, U13C U28C is higher in yeast fitness: 0.576 for the first, 0.838 for the second.

Going from U13G U47A G68A to U13G U32A G48C G51A C61U A69G, the yeast fitness falls from 0.737 to no more than 0.5.

A14C C31U A40G and A14C C27U A43U cannot be ordered by yeast fitness: no more than 0.5 for the first, no more than 0.5 for the second.

A14C C27U A43C and U13G C29U G68C cannot be ordered by yeast fitness: no more than 0.5 for the first, no more than 0.5 for the second.

A14C C27A C31A A70U and A14C C55A A69C cannot be ordered by yeast fitness: no more than 0.5 for the first, no more than 0.5 for the second.

Going from U13G U16G C31G C49U to A14C C49G, the yeast fitness rises from no more than 0.5 to 0.542.

First: A14C C49A
Second: U13G U19A C27U C29U
The yeast fitness of the first is higher: 0.562 for the first, no more than 0.5 for the second.

First: U13G C46U
Second: U13G A37C A70G
The yeast fitness of the first is higher: 0.895 for the first, 0.539 for the second.

First: A14C A45G C49U
Second: A14C A40G C49U G58A
The yeast fitness of the first is higher: 0.549 for the first, no more than 0.5 for the second.

A14C C27G C30G G38C and A14C A15U A40C G48A cannot be ordered by yeast fitness: no more than 0.5 for the first, no more than 0.5 for the second.

Going from U13G U47A to U13G A42U G44A C49A, the yeast fitness falls from 0.976 to 0.602.

Going from A14C C34U G39C G63A to U13G G44A C46U A69C, the yeast fitness rises from no more than 0.5 to 0.646.

A14C C27G C46G A57G A65G and U13G U35A A37G A43U A45C A65C cannot be ordered by yeast fitness: no more than 0.5 for the first, no more than 0.5 for the second.

Going from A14C C22G G25C A42G G44A C61G to A14C C27G, the yeast fitness rises from no more than 0.5 to 0.574.

First: U13G C24G
Second: U13G C24A
The yeast fitness of the first is lower: 0.539 for the first, 0.602 for the second.

Going from U13G C29A to U13G C29U, the yeast fitness rises from 0.571 to 0.769.

Compared with U13C U16G C27G C49A C60A, A14C A21U A40G A65C is higher in yeast fitness: no more than 0.5 for the first, 0.621 for the second.

First: U13G C29U C33U
Second: A14C A36C A69U
The yeast fitness of the first is lower: 0.57 for the first, 0.905 for the second.

Compared with A14C A69U, U13C U26G C27U C49U C66U is higher in yeast fitness: 0.763 for the first, 0.801 for the second.

Going from U13G A45U to A14C C33G, the yeast fitness falls from 0.964 to 0.726.

U13G C55G C60A and A14C C33A A37U C62G cannot be ordered by yeast fitness: no more than 0.5 for the first, no more than 0.5 for the second.

Compared with A14C A20G C27U C62U, A14C A43G is higher in yeast fitness: no more than 0.5 for the first, 0.628 for the second.

Going from A14C A43U to U13G C49G G50C C60G C62A, the yeast fitness falls from 0.731 to no more than 0.5.

A14C C60A A65U and A14C A45C C60G cannot be ordered by yeast fitness: no more than 0.5 for the first, no more than 0.5 for the second.

Going from A14C C31U G58A C62U to A14C C34A A37G C62U, the yeast fitness falls from 0.609 to no more than 0.5.

A14C C24U A36G G68C and A14C C30A A36G C62U G63A cannot be ordered by yeast fitness: no more than 0.5 for the first, no more than 0.5 for the second.

First: U13C U26A C27U
Second: A14C C24G G52C C55U C66U
The yeast fitness of the first is higher: 0.593 for the first, no more than 0.5 for the second.

A14C A40G A42U and A14C A42G G68C cannot be ordered by yeast fitness: no more than 0.5 for the first, no more than 0.5 for the second.

Compared with U13C U16C U26A, A14C A21G C22U U47A G56A is lower in yeast fitness: 0.637 for the first, 0.622 for the second.

A14C A15G G23C A57C and U13C U47A G68A cannot be ordered by yeast fitness: no more than 0.5 for the first, no more than 0.5 for the second.

U13G C49A C55U C60U C61U and A14C C24U A45U G51C cannot be ordered by yeast fitness: no more than 0.5 for the first, no more than 0.5 for the second.

Going from A14C A70U to A14C A70C, the yeast fitness rises from 0.679 to 0.684.

First: U13G G67C
Second: U13G A20C C55U A69U
The yeast fitness of the first is higher: 0.777 for the first, 0.565 for the second.

A14C A45C G50A and A14C C22G G52C cannot be ordered by yeast fitness: no more than 0.5 for the first, no more than 0.5 for the second.

A14C A20U U35C A65G A69U and A14C C27G U35C C46G A65G cannot be ordered by yeast fitness: no more than 0.5 for the first, no more than 0.5 for the second.

Going from U13G U19G A57G C62U to U13G A14G G17A G39C, the yeast fitness rises from no more than 0.5 to 0.758.

Compared with U13C U16G G25C, U13G U28A C55G C66A is higher in yeast fitness: no more than 0.5 for the first, 0.63 for the second.

First: U13G A36C
Second: U13G A36G
The yeast fitness of the first is lower: 0.52 for the first, 0.913 for the second.

A14C C29U C46A and A14C A15U U16A G44A A57U cannot be ordered by yeast fitness: no more than 0.5 for the first, no more than 0.5 for the second.

Compared with U13G A20U U59A, A14C A20U is higher in yeast fitness: no more than 0.5 for the first, 0.641 for the second.

Compared with A14C C30A C33G C46U, U13G C31U U35A A57C is higher in yeast fitness: no more than 0.5 for the first, 0.61 for the second.

First: A14C A43G G68C
Second: U13G C24A A45G
The yeast fitness of the first is higher: 0.65 for the first, no more than 0.5 for the second.

U13G A14C A40C A42U and A14C C27G C33A A45U G67U cannot be ordered by yeast fitness: no more than 0.5 for the first, no more than 0.5 for the second.

U13G A21U C22A G25A G52U and A14C C34U G39C A70U cannot be ordered by yeast fitness: no more than 0.5 for the first, no more than 0.5 for the second.

A14C A21C C29G and A14C A21C C24U A36U A43U G56A G58C C66A cannot be ordered by yeast fitness: no more than 0.5 for the first, no more than 0.5 for the second.

Compared with U13C U32C, A14C C30G G68U is lower in yeast fitness: 0.88 for the first, 0.567 for the second.

A14C C22A C55G and A14C C27A U28A A45G cannot be ordered by yeast fitness: no more than 0.5 for the first, no more than 0.5 for the second.

First: A14C C60A
Second: A14C A37G C49G
The yeast fitness of the first is higher: 0.589 for the first, no more than 0.5 for the second.

A14C C30G C46U G48A U54G and A14C C24A A40G C49A C61G cannot be ordered by yeast fitness: no more than 0.5 for the first, no more than 0.5 for the second.

Going from A14C C34G to A14C C34U, the yeast fitness falls from 0.577 to no more than 0.5.

Compared with U13G C22U U28C C31A, A14C A20U C30A C31A G52A G68U is higher in yeast fitness: no more than 0.5 for the first, 0.551 for the second.

Compared with U13G A14C A42U G51A U54A G56A, U13G G23C A43C is higher in yeast fitness: no more than 0.5 for the first, 0.584 for the second.

A14C A40U G56C G67U and A14C A20U C27G U53C cannot be ordered by yeast fitness: no more than 0.5 for the first, no more than 0.5 for the second.

A14C A45U G48A A69U and U13C U19C A36U A42G G52A C60A C62A cannot be ordered by yeast fitness: no more than 0.5 for the first, no more than 0.5 for the second.

A14C A21C C27U C62U A69C and A14C C22A C46A C66U cannot be ordered by yeast fitness: no more than 0.5 for the first, no more than 0.5 for the second.

Going from U13G C66U to A14C C24U U35C, the yeast fitness falls from 0.818 to no more than 0.5.

Compared with U13G C22U C31A A70U, A14C A42G is higher in yeast fitness: no more than 0.5 for the first, 0.595 for the second.

Going from A14C A42U to U13G U28C G38C, the yeast fitness falls from 0.524 to no more than 0.5.

Compared with A14C A20U C27G U59C C61A, A14C A45C is higher in yeast fitness: no more than 0.5 for the first, 0.702 for the second.

Going from A14C A45U to A14C C30A A40U, the yeast fitness falls from 0.717 to no more than 0.5.

Going from A14C A20C C34U G44C G50C C62U to A14C C55U C61G C62G, the yeast fitness rises from no more than 0.5 to 0.571.

U13C U28C G48A C61G A69C and A14C C22G G63C cannot be ordered by yeast fitness: no more than 0.5 for the first, no more than 0.5 for the second.

First: U13G C27G
Second: A14C C29U G39C U54C
The yeast fitness of the first is lower: 0.537 for the first, 0.678 for the second.

First: U13G G39C A69U
Second: A14C C27U U47C C60G
The yeast fitness of the first is lower: 0.625 for the first, 0.641 for the second.

U13G U53C U64C and A14C A20C A42G G44A U47C cannot be ordered by yeast fitness: no more than 0.5 for the first, no more than 0.5 for the second.

Compared with U13G A20U U59A C66U, U13C U47C G56C is higher in yeast fitness: no more than 0.5 for the first, 0.544 for the second.

A14C C27A C31A G63A and A14C A36U G68A cannot be ordered by yeast fitness: no more than 0.5 for the first, no more than 0.5 for the second.

Compared with A14C C27G C46G A65G, U13G C30G A40G is lower in yeast fitness: 0.576 for the first, no more than 0.5 for the second.

Compared with A14C C31A, A14C C31G is lower in yeast fitness: 0.669 for the first, 0.502 for the second.

First: U13G U19G
Second: A14C A40C G41C C49U C55A A70U
The yeast fitness of the first is higher: 1.05 for the first, no more than 0.5 for the second.

Compared with U13G C46U U53A, A14C C49G G63A is higher in yeast fitness: no more than 0.5 for the first, 0.593 for the second.

First: A14C C49G G63C
Second: A14C C29A
The yeast fitness of the first is lower: 0.592 for the first, 0.596 for the second.

First: U13G G25A
Second: U13C U19G A20G C31U G44A
The yeast fitness of the first is higher: 0.973 for the first, no more than 0.5 for the second.

A14C A21U A42C G58C U64A A69C and A14C A15G G44C C60A cannot be ordered by yeast fitness: no more than 0.5 for the first, no more than 0.5 for the second.

Going from A14C C27G C61U A70G to A14C C22U C55U C61G C62G, the yeast fitness falls from 0.538 to no more than 0.5.

First: U13G U53C G67C
Second: U13G A20U
The yeast fitness of the first is lower: 0.771 for the first, 1.03 for the second.

Compared with A14C C61U, A14C C61A is lower in yeast fitness: 0.626 for the first, 0.604 for the second.

A14C A40G C62G G68A and U13G A20U C22U C24A A45G C55U cannot be ordered by yeast fitness: no more than 0.5 for the first, no more than 0.5 for the second.

First: U13G G38C A42G G56C U59A A70U
Second: U13C U47A C62U
The yeast fitness of the first is lower: no more than 0.5 for the first, 0.596 for the second.

U13G A57U gave a yeast fitness of 0.6.
